PubChem BioAssay AID504486 (The Scripps Research Institute Molecular Screening Center, 2011)
Calls of active or inactive are those of the source.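 Rule for the calls: active = mass spectrometry shows covalent labeling of the catalytic serine in PAFAH2, a platelet-activating factor hydrolase; inactive = no covalent labeling of that serine detected.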

Molecular target: Platelet-activating factor acetylhydrolase 2, cytoplasmic (Homo sapiens) (UniProt Q99487)
Experiment: covalent labeling of PAFAH2 active-site serine, late-stage follow-up, mechanism study for PAFAH2 inhibitor project, biophysical, LC-MS/MS, purified enzyme (AID 504486)
Outline: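 Read-out: Active-site serine covalent modification, yes or no | Assay system: Purified human recombinant PAFAH2 enzyme | Control set: DMSO-only enzyme sample | Measured by: LC-MS/MS of tryptic peptides, searching for +97.053 Da serine adduct | Incubation: 30 min compound exposure at room temperature | Compound dosing: Single dose, 200 µM final inhibitor, DMSO vehicle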

With `O=C(N1CCCC1)n1ncc(-c2ccc(-c3ccccc3)cc2)n1` the outcome was “active”.
